42 compounds from ChEMBL document CHEMBL1133659, “3,4-dihydro-2(1H)-quinolinone as a novel antidepressant drug: synthesis and pharmacology of 1-[3-[4-(3-chlorophenyl)-1-piperazinyl]propyl]-3,4- dihydro-5-methoxy-2(1H)-quinolinone and its derivatives” (J Med Chem, 2000) can be followed below.

Test [1] deals with T1, Sigma non-opioid intracellular receptor 1 (Rattus norvegicus, UniProt Q9R0C9). Nature of the test: Binding affinity for sigma receptor was evaluated by the inhibitory effect on [3H]DTG to rat whole brain membranes. Format: cell membranes. The procedure, abridged: (§1)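 Bound ligand collected by filtration onto PEI-soaked filters and counted by scintillation; nonspecific binding defined with haloperidol. IC50 by nonlinear least-squares fit; mean ± SE of three experiments, or a single experiment where no SE is given.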
T1 sequence (Q9R0C9 whole entry): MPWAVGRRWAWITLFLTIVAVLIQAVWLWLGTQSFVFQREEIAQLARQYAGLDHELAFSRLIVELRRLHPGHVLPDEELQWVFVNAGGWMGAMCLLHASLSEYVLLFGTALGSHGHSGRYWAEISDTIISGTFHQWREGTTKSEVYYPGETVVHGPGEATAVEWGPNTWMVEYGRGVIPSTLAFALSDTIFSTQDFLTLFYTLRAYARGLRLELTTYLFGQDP

For test [2], the system named is Mus musculus. Nature of the test: Effect on the sleeping time of mice anesthetized with halothane (treated group). It is filed as functional. Put shortly:
(§2)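 Groups of 10 mice received compound orally 1 h before testing, at 100 mg/kg unless another dose is noted. Vehicle was 0.5% gum arabic in 0.9% saline, and controls received vehicle alone. Mice were exposed to 4% halothane in air at 2 L/min. Sleeping time ran from loss to recovery of righting reflex (mean ± SE s), expressed as % of control. Two-tailed t-test was used.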

For test [3], the species on record is Mus musculus. The test is described as follows: Effect on the sleeping time of mice before halothane load (control group). Format: functional. The procedure, abridged:
as §2

For test [4], the system named is Mus musculus. The test is described as follows: Effect on Immobility Time in the Forced-Swimming Test in Mice at the dose of 1 mg/kg po. Format: functional. The procedure, abridged:
(§3)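 Mice, 8 per group. Dosing was oral, either as a single dose 1 h before testing on day 2 or repeated once daily for 4 days. Each mouse swam 6 min in a cylinder with 6 cm of water at 22-23 °C, and immobility was scored over the last 4 min. Results are mean ± SE seconds and % of control, analysed by one-way ANOVA with Dunnett's test.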

The subject of test [5] is Mus musculus. Nature of the test: Effect on Immobility Time in the Forced-Swimming Test in Mice at the dose of 0 mg/kg po. Format: functional. Put shortly: as §3
Test [6] deals with Mus musculus. Nature of the test: Effect on Immobility Time in the Forced-Swimming Test in Mice at the dose of 10 mg/kg po. Format: functional. The procedure, abridged:
as §3

The species entered for test [7] is Mus musculus. Nature of the test: Effect on recovery time for coma induced in mice by cerebral concussion (control group). It is filed as functional. The procedure, abridged:
(§4)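 Groups of 10 mice received compound orally 1 h before head concussion, at 100 mg/kg unless another dose is noted. Vehicle was 0.5% gum arabic in saline, and controls received vehicle alone. The read-out was time to reappearance of the righting reflex (mean ± SE s), expressed as % of control. Two-tailed t-test was used.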

The species named for test [8] is Mus musculus. The test is described as follows: Effect on recovery time for coma induced in mice by cerebral concussion (treated group). Format: functional. The procedure, abridged: as §4
Test [9] has as its target T1, Sigma non-opioid intracellular receptor 1. The test is described as follows: Binding affinity for sigma receptor was evaluated by the inhibitory effect on [3H]DTG to rat whole brain membranes. Format: functional, cell membranes. The procedure, abridged: as §1
The subject of test [10] is Mus musculus. The test is described as follows: Effect on the sleeping time of mice anesthetized with halothane (treated group) (p <0.01). It is filed as functional. The procedure, abridged:
as §2

On to `Br.O=C1CCc2c(Cl)cccc2N1CCCN1CCN(c2cccc(O)c2)CC1`, for which the IC50 (in general, the midpoint of a concentration-inhibition curve) in [1] came out at 240 nM. The figures for the Sleeping time in [2] and in test [3] were 529 s and 564 s, respectively.

Regarding `COc1cccc2c1CCC(=O)N2CCCN1CCN(c2cccc(Cl)c2)CC1.Cl`, the figures for the Time in [4], in test [5] and in test [6] were less than 56 s, 115 s and less than 61 s, respectively. Also, the Sleeping time in test [2] is less than 294 s; in test [3], 566 s. Moreover, the RRT in test [7] is given as 180 s; in test [8] it was less than 36 s.

For the compound `COc1cccc2c1ccc(=O)n2CCCN1CCN(c2cccc(Br)c2)CC1`, the RRT in [7] is given as 122 s; in [8], less than 70 s.

For the compound `COc1cccc2c1CCC(=O)N2CCCN1CCN(c2ccc(Cl)cc2)CC1`, the IC50 in test [9] worked out at 460 nM. Also, the values for the Sleeping time in test [2] and in test [3] were 496 s and 465 s, respectively.

Consider `COc1cccc2c1CCC(=O)N2CCCN1CCN(c2cccc(C)c2)CC1`, for which the Sleeping time in [2] turned out to be 426 s; in test [3], 353 s.

With `COc1cccc2c1CCC(=O)N2CCCN1CCN(c2cccc(C(F)(F)F)c2)CC1`, the IC50 in [1] was determined as 490 nM. Moreover, the Sleeping time in test [2] was less than 250 s; in [3], 379 s. Besides, the RRT in test [7] was 134 s; in test [8], less than 48 s.

As for `CC(=O)Nc1cccc(N2CCN(CCCN3C(=O)CCc4c(Cl)cccc43)CC2)c1`, in test [1], the IC50 worked out at 670 nM. Moreover, the Sleeping time is recorded as less than 778 s in test [10] and 565 s in [3].

`COc1cccc2c1CCC(=O)N2CCCN1CCN(c2cccc(N)c2)CC1`: the results for the Sleeping time in test [2] and in [3] were less than 1380 s and 553 s, respectively.

For the compound `CC(C)Oc1cccc2c1CCC(=O)N2CCCN1CCN(c2cccc(Cl)c2)CC1`, the Sleeping time is listed as 304 s in test [2] and 353 s in [3].

`COc1cccc2c1CCC(=O)N2CCCN1CCN(c2cccc(F)c2)CC1`: the values for the Sleeping time in test [2] and in [3] were 600 s and 465 s, respectively.

As for `COc1cccc2c1ccc(=O)n2CCCN1CCN(c2cccc(C(F)(F)F)c2)CC1`, in [1], the IC50 was 820 nM. For the same compound, the RRT in test [7] was 128 s; in test [8], less than 65 s.

As to `O=c1ccc2ccc(O)cc2n1CCCN1CCN(c2ccc(F)cc2)CC1`, in test [1], the IC50 is 1320 nM. Also, the Sleeping time in [2] is 582 s; in test [3] it was 561 s.

Regarding `O=c1ccc2ccccc2n1CCCN1CCN(c2cccc(Cl)c2)CC1`, the IC50 in [1] worked out at 620 nM. Moreover, the figures for the Sleeping time in test [2] and in test [3] were 704 s and 616 s, respectively. Moreover, the values for the RRT in [7] and in test [8] were 138 s and 111 s, respectively.

As to `COc1cccc(N2CCN(CCCN3C(=O)CCc4c(Cl)cccc43)CC2)c1`, the IC50 in test [1] is 130 nM. Besides, the Sleeping time is less than 277 s in test [2] and 548 s in test [3]. Further, the RRT in [7] is 132 s; in test [8], less than 36 s.

Take `O=C1CCc2c(Cl)cccc2N1CCCN1CCN(c2cccc(Cl)c2)CC1`: the Sleeping time in [2] came to 677 s; in test [3], 548 s.

In the case of `COc1ccc2c(c1)CCC(=O)N2CCCN1CCN(c2cccc(Cl)c2)CC1`, the Sleeping time in test [2] is on record as less than 770 s; in test [3], 566 s.

Take `COc1cccc(N2CCN(CCCN3C(=O)CCc4c(OC)cccc43)CC2)c1`: the Sleeping time in test [2] is 579 s; in test [3], 478 s.

In test [9], `O=C(Oc1ccc2c(c1)CCC(=O)N2CCCN1CCN(c2ccccc2)CC1)c1ccccc1` returned an IC50 of more than 10000 nM. The Sleeping time in test [2] is less than 1097 s; in test [3] it was 561 s.

`Cc1cccc(N2CCN(CCCOc3ccc4ccc(O)nc4c3)CC2)c1C`: the values for the Sleeping time in test [2] and in [3] were less than 956 s and 311 s, respectively.

For the compound `COc1ccc2c(c1)N(CCCN1CCN(c3cccc(Cl)c3)CC1)C(=O)CC2`, the values for the Sleeping time in [2] and in test [3] were less than 1280 s and 566 s, respectively.

Compound `COc1cccc2c1CCC(=O)N2CCCN1CCN(c2cccc([N+](=O)[O-])c2)CC1` displayed an IC50 in test [1] of 870 nM. The Sleeping time is on record as less than 339 s in test [2] and 553 s in test [3]. Besides, the RRT in test [7] was 141 s; in [8] it was less than 74 s.

In the case of `Nc1cccc2c1CCC(=O)N2CCCN1CCN(c2cccc(Cl)c2)CC1`, the RRT in [7] was 128 s; in test [8], 129 s.

For the compound `CCOc1cccc2c1CCC(=O)N2CCCN1CCN(c2cccc(Cl)c2)CC1`, the IC50 in test [1] amounted to 870 nM. The Sleeping time in [2] is listed as less than 238 s; in test [3], 353 s. For the same compound, the RRT in test [7] is 113 s; in test [8] it was less than 31 s.

As for `COc1cccc2c1ccc(=O)n2CCCN1CCN(c2cccc(Cl)c2)CC1`, the IC50 in [1] was determined as 980 nM. Also, the RRT in test [7] was 122 s; in [8] it was 131 s.

Regarding `COc1cccc2c1N(CCCN1CCN(c3cccc(Cl)c3)CC1)C(=O)CC2`, the concentration for half-maximal inhibition (IC50) in [1] is 600 nM. For the same compound, the RRT in [7] was 128 s; in [8], 109 s.

In the case of `COc1cccc2c1CCC(=O)N2CCCN1CCN(c2cccc(Br)c2)CC1`, in [1], the IC50 stood at 420 nM. Moreover, the figures for the Sleeping time in [2] and in test [3] were less than 267 s and 498 s, respectively. In addition, the RRT is listed as 136 s in [7] and less than 61 s in test [8].

As to `COc1cccc2c1CCC(=O)N2CCCN1CCN(c2cccc(O)c2)CC1`, the IC50 in [9] amounted to 810 nM. Further, the values for the Sleeping time in [2] and in [3] were 400 s and 483 s, respectively.

Regarding `CC(C)=CCN1CC[C@@]2(C)c3cc(O)ccc3C[C@@H]1[C@@H]2C`, the Sleeping time in test [2] is less than 370 s; in test [3], 549 s. Also, the values for the RRT in [7] and in test [8] were 170 s and less than 72 s, respectively.

On to `O=C1CCc2c(Cl)cccc2N1CCCN1CCN(c2cccc([N+](=O)[O-])c2)CC1`, for which, in test [1], the IC50 came out at 390 nM. Further, the RRT in [7] came to 152 s; in test [8], 110 s.

Consider `CSc1cccc2c1CCC(=O)N2CCCN1CCN(c2cccc(Cl)c2)CC1`, for which the figures for the Sleeping time in test [2] and in test [3] were 439 s and 363 s, respectively.

Take `COc1cccc(N2CCN(CC(=O)NC3c4c(O)c(C)cc(C)c4CC3(C)C)CC2)c1` (centres undefined): the Time is 119 s in test [4], 120 s in test [5] and 123 s in [6]. The same compound registered an IC50 in [1] of more than 15000 nM. For the same compound, the results for the Sleeping time in test [2] and in [3] were less than 373 s and 625 s, respectively. Also, the RRT in test [7] is 210 s; in test [8] it was less than 54 s.

In test [1], `COc1cccc2c1CCC(=O)N2CCCN1CCN(c2ccccc2Cl)CC1` returned an IC50 of 260 nM. Further, the results for the Sleeping time in test [2] and in test [3] were 675 s and 465 s, respectively.

For `COc1cccc2c1CCC(=O)N2CCCCN1CCN(c2cccc(Cl)c2)CC1`, the Sleeping time in test [2] is 549 s; in [3], 478 s.

Turning to `CCCOc1cccc(N2CCN(CCCN3C(=O)CCc4c(Cl)cccc43)CC2)c1`, in test [1], the IC50 came out at 370 nM. Further, the Sleeping time in [2] is listed as 393 s; in [3], 465 s.

Turning to `Nc1cccc(N2CCN(CCCN3C(=O)CCc4c(Cl)cccc43)CC2)c1`, the IC50 in test [1] was determined as 710 nM. Further, the Sleeping time was found to be 646 s in [2] and 504 s in [3].

Regarding `O=C1CCc2c(O)cccc2N1CCCN1CCN(c2cccc(Cl)c2)CC1`, the Sleeping time in [2] was determined as 516 s; in [3], 585 s.

Regarding `COc1cccc2c1CCC(=O)N2CCN1CCN(c2cccc(Cl)c2)CC1`, the Sleeping time in test [2] is 676 s; in test [3] it was 498 s.

On to `COc1cccc2c1CCC(=O)N2CCCN1CCN(c2cccc(C#N)c2)CC1`, for which the Sleeping time in [2] came out at 465 s; in [3] it was 553 s.

As for `COc1cccc2c1CCC(=O)N2CCCN1CCN(c2cc(Cl)cc(Cl)c2)CC1`, the Sleeping time in [2] is recorded as 310 s; in test [3], 363 s. In addition, the RRT in test [7] is 133 s; in test [8] it was 168 s.

Take `CN1C(=O)CN=C(c2ccccc2)c2cc(Cl)ccc21` [DIAZEPAM]: the Sleeping time in [2] is listed as less than 709 s; in [3] it was 245 s.

Take `NC(=O)[C@@H]1CCCN1C(=O)[C@H](Cc1c[nH]cn1)NC(=O)[C@@H]1CCC(=O)N1` [PROTIRELIN]: the results for the Sleeping time in test [2] and in test [3] were less than 377 s and 663 s, respectively. Moreover, the RRT in test [7] was 173 s; in test [8], less than 44 s.

Regarding `C[C@@H]1CN(CCCn2c3ccccc3c3ccccc32)C[C@H](C)N1` [RIMCAZOLE], the Sleeping time in [2] was found to be 490 s; in test [3] it was 482 s. Further, the RRT in test [7] is listed as 131 s; in [8], 115 s.
